Key:
[1] = molecular target: Monoamine transporters; serotonin & dopamine (Rattus norvegicus) (UniProt P31652+P23977); test: Relative binding to serotonin and dopamine transporters; type: protein assay
In short: (§1)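 Ratio of radioligand binding values: SERT ([³H]citalopram) or NET ([³H]nisoxetine) over DAT ([³H]WIN 35,428). Binding 0–4 °C, 2 h (DAT, SERT) or 3 h (NET), final Na⁺ 30 mM (DAT, SERT) or 225 mM (NET); each value from three independent experiments in triplicate.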

[2] = molecular target: Norepinephrine transporter (Rattus norvegicus, UniProt Q9WTR4); test: Inhibition of [3H]- […] binding to Norepinephrine transporter
Sequence of Norepinephrine transporter (Q9WTR4 whole entry): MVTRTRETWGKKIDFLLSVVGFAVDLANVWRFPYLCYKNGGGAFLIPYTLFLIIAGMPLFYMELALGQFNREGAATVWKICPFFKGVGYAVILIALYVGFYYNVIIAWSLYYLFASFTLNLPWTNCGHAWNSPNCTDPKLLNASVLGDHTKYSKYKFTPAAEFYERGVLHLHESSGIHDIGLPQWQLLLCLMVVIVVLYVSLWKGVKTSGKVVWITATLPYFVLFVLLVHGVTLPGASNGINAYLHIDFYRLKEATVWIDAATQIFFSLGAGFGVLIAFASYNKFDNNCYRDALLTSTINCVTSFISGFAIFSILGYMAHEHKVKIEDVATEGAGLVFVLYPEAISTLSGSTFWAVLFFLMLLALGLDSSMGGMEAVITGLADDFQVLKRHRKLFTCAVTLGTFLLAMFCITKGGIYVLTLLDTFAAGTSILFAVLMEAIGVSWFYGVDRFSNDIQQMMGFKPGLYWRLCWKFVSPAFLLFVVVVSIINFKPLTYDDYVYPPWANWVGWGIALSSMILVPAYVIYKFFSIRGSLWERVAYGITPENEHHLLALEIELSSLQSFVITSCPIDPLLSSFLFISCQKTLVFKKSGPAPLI

[3] = molecular target: Sodium-dependent dopamine transporter (Rattus norvegicus, UniProt P23977); test: Inhibition of 3[H] WIN-35 428 binding to Dopamine transporter (DAT)
Sequence of Sodium-dependent dopamine transporter (P23977 whole entry): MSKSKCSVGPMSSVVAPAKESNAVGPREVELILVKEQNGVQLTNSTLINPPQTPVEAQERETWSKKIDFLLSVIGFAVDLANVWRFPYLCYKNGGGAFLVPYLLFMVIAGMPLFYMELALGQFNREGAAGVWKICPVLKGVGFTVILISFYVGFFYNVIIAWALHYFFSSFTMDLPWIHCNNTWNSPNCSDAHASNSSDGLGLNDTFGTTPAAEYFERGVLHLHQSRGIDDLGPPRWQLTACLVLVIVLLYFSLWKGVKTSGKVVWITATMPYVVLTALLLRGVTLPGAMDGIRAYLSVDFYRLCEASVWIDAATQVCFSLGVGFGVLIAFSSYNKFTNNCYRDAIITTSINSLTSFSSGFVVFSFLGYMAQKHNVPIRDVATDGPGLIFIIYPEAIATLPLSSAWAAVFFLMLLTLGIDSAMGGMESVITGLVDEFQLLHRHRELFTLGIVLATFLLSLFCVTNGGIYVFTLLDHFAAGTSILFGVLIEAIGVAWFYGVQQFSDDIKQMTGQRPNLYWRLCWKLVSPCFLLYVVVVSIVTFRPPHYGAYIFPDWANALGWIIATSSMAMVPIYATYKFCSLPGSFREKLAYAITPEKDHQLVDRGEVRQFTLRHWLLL

[4] = molecular target: Sodium-dependent serotonin transporter (Rattus norvegicus, UniProt P31652); test: Inhibition of [3H]- citalopram binding to Serotonin transporter
Sequence of Sodium-dependent serotonin transporter (P31652 whole entry): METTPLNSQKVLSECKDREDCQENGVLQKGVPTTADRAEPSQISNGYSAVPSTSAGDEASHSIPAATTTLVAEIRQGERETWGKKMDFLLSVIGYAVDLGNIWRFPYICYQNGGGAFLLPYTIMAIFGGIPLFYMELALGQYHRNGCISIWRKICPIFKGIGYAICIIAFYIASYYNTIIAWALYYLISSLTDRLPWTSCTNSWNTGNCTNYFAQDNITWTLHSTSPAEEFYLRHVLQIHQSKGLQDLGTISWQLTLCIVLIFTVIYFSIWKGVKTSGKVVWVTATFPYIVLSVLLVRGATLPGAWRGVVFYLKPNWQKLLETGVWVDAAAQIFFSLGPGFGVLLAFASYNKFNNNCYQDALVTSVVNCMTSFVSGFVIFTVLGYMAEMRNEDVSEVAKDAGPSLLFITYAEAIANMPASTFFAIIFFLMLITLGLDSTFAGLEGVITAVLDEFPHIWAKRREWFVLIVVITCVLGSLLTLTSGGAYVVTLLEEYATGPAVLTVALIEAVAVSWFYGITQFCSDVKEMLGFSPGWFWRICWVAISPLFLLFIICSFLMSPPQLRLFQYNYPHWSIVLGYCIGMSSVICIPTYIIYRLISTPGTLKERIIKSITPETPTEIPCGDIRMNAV

[5] = molecular target: Monoamine transporters; Norepininephrine & dopamine (Rattus norvegicus) (UniProt P23977+Q9WTR4); test: Selectivity ratio against dopamine and norepinephrine transporter binding; type: protein assay; in short: as §1
Rattus norvegicus [6] = species on record: Rattus norvegicus; test: Inhibition of [3H]- DA (Dopamine) uptake in rat striatal synaptosomes; type: functional; details: Brain
[7] = Selectivity ratio 3[H]DA uptake /DAT binding
Rattus norvegicus [8] = species on record: Rattus norvegicus; test: Concentration causing 50% Inhibition of [3H]- DA (Dopamine) uptake in rat striatal synaptosomes; type: functional; details: Brain

Sequence of Monoamine transporters; serotonin & dopamine (Rattus norvegicus) (P23977 whole entry, looked up): as the sequence (P23977 whole entry) above
Sequence of Monoamine transporters; serotonin & dopamine (Rattus norvegicus) (P31652 whole entry, looked up): as the sequence (P31652 whole entry) above

Oc1ccc(CN2CCC(CCOC(c3ccccc3)c3ccccc3)CC2)cc1
Ratio [1]: 18 | IC50 [2]: 3.34 µM | IC50 [3]: 0.24 µM | IC50 [4]: 4.33 µM | Ratio [5]: 14

Oc1cccc(CN2CCC(CCOC(c3ccccc3)c3ccccc3)CC2)c1
Ratio [1]: 69 | IC50 [2]: 0.678 µM | IC50 (Rattus norvegicus [6]): 0.0104 µM | Ratio [7]: 0.72 | Ratio [5]: 47

COC(=O)c1ccc(CN2CCC(CCOC(c3ccccc3)c3ccccc3)CC2)cc1
Ratio [1]: 110 | IC50 (Rattus norvegicus [8]): 0.00194 µM | Ratio [7]: 0.23 | IC50 [3]: 0.00823 µM | IC50 [4]: 0.924 µM

C=Cc1ccc(CN2CCC(CCOC(c3ccccc3)c3ccccc3)CC2)cc1
Ratio [1]: 500 | IC50 [2]: 0.715 µM | IC50 (Rattus norvegicus [8]): 0.00108 µM | Ratio [7]: 0.36 | IC50 [3]: 0.00296 µM | IC50 [4]: 1.47 µM | Ratio [5]: 240

C#Cc1ccc(CN2CCC(CCOC(c3ccccc3)c3ccccc3)CC2)cc1
Ratio [1]: 250 | IC50 [2]: 0.76 µM | IC50 (Rattus norvegicus [8]): 0.00481 µM | Ratio [7]: 1.2 | IC50 [3]: 0.0041 µM | IC50 [4]: 1.04 µM | Ratio [5]: 180

Ic1ccc(CN2CCC(CCOC(c3ccccc3)c3ccccc3)CC2)cc1
Ratio [1]: 3040 | IC50 [2]: 1.15 µM | IC50 (Rattus norvegicus [8]): 0.00201 µM | Ratio [7]: 2.1 | Ratio [5]: 1200

COc1cccc(CN2CCC(CCOC(c3ccccc3)c3ccccc3)CC2)c1
Ratio [1]: 55 | IC50 [2]: 0.472 µM | IC50 (Rattus norvegicus [6]): 0.00668 µM | Ratio [7]: 0.34 | IC50 [4]: 1.08 µM | Ratio [5]: 24

CC#Cc1ccc(CN2CCC(CCOC(c3ccccc3)c3ccccc3)CC2)cc1
Ratio [1]: 37 | IC50 [2]: 1.17 µM | IC50 [3]: 0.0651 µM | IC50 [4]: 2.41 µM | Ratio [5]: 18

C=C(C)c1ccc(CN2CCC(CCOC(c3ccccc3)c3ccccc3)CC2)cc1
Ratio [1]: 88 | IC50 [2]: 0.832 µM | IC50 (Rattus norvegicus [8]): 0.0031 µM | Ratio [7]: 0.26 | IC50 [3]: 0.0116 µM | IC50 [4]: 1.03 µM | Ratio [5]: 72

— ChEMBL document CHEMBL1135831, “Expansion of structure-activity studies of piperidine analogues of 1-[2-(diphenylmethoxy)ethyl]-4-(3-phenylpropyl)piperazine (GBR 12935) compounds by altering substitutions in the N-benzyl moiety and behavioral pharmacology of selected molecules” (J Med Chem, 2002)
